Source: ChEMBL document CHEMBL4715845, “Conjugable A adenosine receptor antagonists for the development of functionalized ligands and their use in fluorescent probes” (Eur J Med Chem, 2020)

Tests used:
[1] = organism: Homo sapiens; assay: Selectivity ratio of Ki for displacement of [3H]CGS21680 from recombinant human A2AAR expressed in HEK293 cell membranes to Ki for displacement of [125I]AB-MEC from recombinant human A3R expressed in CHO cell membranes
[2] = organism: Homo sapiens; assay: Selectivity ratio of Ki for displacement of [3H]R-PIA from recombinant human A1AR expressed in CHO cell membranes to Ki for displacement of [3H]CGS21680 from recombinant human A2AAR expressed in HEK293 cell membranes
[3] = target: T1, Adenosine receptor A1 (Homo sapiens) (UniProt P30542); assay: Displacement of [3H]R-PIA from recombinant human A1AR expressed in CHO cell membranes at 10 uM relative to control
T1 sequence (whole entry): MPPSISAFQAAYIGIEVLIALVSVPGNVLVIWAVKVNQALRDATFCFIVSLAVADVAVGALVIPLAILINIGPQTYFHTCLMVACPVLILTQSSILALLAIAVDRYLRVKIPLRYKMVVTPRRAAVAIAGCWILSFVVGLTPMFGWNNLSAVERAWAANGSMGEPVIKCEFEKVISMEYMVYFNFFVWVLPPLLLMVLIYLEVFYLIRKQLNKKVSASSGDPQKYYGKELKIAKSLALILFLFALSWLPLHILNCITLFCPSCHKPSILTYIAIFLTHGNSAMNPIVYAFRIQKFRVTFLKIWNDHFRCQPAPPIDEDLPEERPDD
In short: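 [3H]R-PIA competition at membranes of CHO cells expressing recombinant human A1AR, with test compound at a single concentration of 10 μM. Adenosine deaminase (3 units/mL) present in the 30 min, 30 °C preincubation and during incubation. Final DMSO ≤2%. Bound radioligand collected on GF/B filters. Reported as % inhibition of specific binding.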

[4] = organism: Homo sapiens; assay: Selectivity ratio of Ki for displacement of [3H]R-PIA from recombinant human A1AR expressed in CHO cell membranes to Ki for displacement of [125I]AB-MEC from recombinant human A3R expressed in CHO cell membranes

inhibition [3]	Structure (SMILES)	Ratio Ki [1]	Ratio Ki [2]	Ratio Ki [4]
	Cn1cc2c(nc(NC(=O)CCCc3cn(CCCCCCNC(=O)c4ccc(-c5c6ccc(=N)c(S(=O)(=O)O)c-6oc6c(S(=O)(=O)O)c(N)ccc56)c(C(=O)O)c4)nn3)n3nc(-c4ccco4)nc23)n1	2.83		
4%	Cn1cc2c(nc(NC(=O)Nc3ccc(CC(=O)O)cc3)n3nc(-c4ccco4)nc23)n1	7.8	> 10	> 78
